Experimental data from ChEMBL document CHEMBL4342514, “Azole Based Acetohydrazide Derivatives of Cinnamaldehyde Target and Kill Candida albicans by Causing Cellular Apoptosis” (ACS Med Chem Lett, 2020).
≈ marks a conversion by molar mass, not a printed value.

Tests used:
Candida albicans [1] = test: Antifungal activity against fluconazole-resistant Candida albicans assessed as growth inhibition measured after 24 hrs by CLSI protocol based broth microdilution method; format: functional
How it was run: (§1)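 C. albicans clinical isolates were tested: 8 fluconazole-susceptible and 3 fluconazole-resistant. Isolates were called resistant at a fluconazole MIC ≥8 μg/mL, per CLSI 2012 interpretive guidelines. Compounds were diluted to test concentrations in 1% DMSO, which served as the negative control. Fluconazole was the positive control. Values are means per group.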

Candida albicans [2] = test: Fungicidal activity against fluconazole-susceptible Candida albicans assessed as growth inhibition by sub-culturing on Agar plate and incubated for 24 to 48 hrs; format: functional; how it was run: as §1
Candida albicans [3] = test: Antifungal activity against fluconazole-susceptible Candida albicans assessed as growth inhibition measured after 24 hrs by CLSI protocol based broth microdilution method; format: functional; how it was run: as §1
[4] = Hemolytic activity against horse erythrocytes at 4 to 125 ug/ml measured after 3 hrs by spectrophometric analysis; format: ADME, cell-based, Equus caballus, Erythrocyte; conditions: read-out: Activity
How it was run: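 Horse red blood cells exposed to compound. Hemolysis read as absorbance at 450 nm and expressed as % lysis relative to 1% Triton X-100, taken as 100% hemolysis.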

Candida albicans [5] = test: Induction of DNA damage in Candida albicans SC5314 assessed as apoptotic cells at 1/2 MIC measured after 3 hrs by TUNEL based confocal microscopy relative to control; format: functional
How it was run: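 SC5314 cells exposed to 1/2 MIC of compound, then TUNEL-labelled with fluorescent dUTP (Ex/Em 488/515 nm) and counterstained with Hoechst 33342 (Ex/Em 350/460 nm). Imaged by confocal laser scanning microscopy and scored as % TUNEL-positive nuclei against untreated control.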

Candida albicans [6] = test: Induction of apoptosis in Candida albicans SC5314 protoplasts assessed as viable cells at 1/2 MIC measured after 3 hrs by Annexin V-FITC/propidium iodide staining based flow cytometry (reference value: 96.3 %); format: functional
Candida albicans [7] = test: Induction of apoptosis in Candida albicans SC5314 protoplasts assessed as late apoptotic cells at 1/2 MIC measured after 3 hrs by Annexin V-FITC/propidium iodide staining based flow cytometry (reference value: 0.06 +/- 0.01 %); format: functional
Candida albicans [8] = test: Antifungal activity against Candida albicans SC5314 assessed as effect on fungal cell viability by measuring dead cells at MIC measured after 3 hrs by Muse cell analyzer (reference value: 1.4 %); format: functional
How it was run: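 Candida albicans SC5314 cells at a density of 1 × 107 were exposed to each compound at its MIC. Live and dead cells were counted with the Muse Count & Viability kit. Untreated cells were the negative control and heat-killed cells the positive control. A cell size index was run in the same assay to separate cells from debris and non-nucleated cells.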

Candida albicans [9] = test: Induction of apoptosis in Candida albicans SC5314 protoplasts assessed as early apoptotic cells at 1/2 MIC measured after 3 hrs by Annexin V-FITC/propidium iodide staining based flow cytometry (reference value: 3.47 +/- 0.26 %); format: functional
Candida albicans [10] = test: Induction of apoptosis in Candida albicans SC5314 protoplasts assessed as necrotic cells at 1/2 MIC measured after 3 hrs by Annexin V-FITC/propidium iodide staining based flow cytometry (reference value: 0.15 +/- 0.03 %); format: functional
Candida albicans [11] = test: Antifungal activity against Candida albicans SC5314 assessed as effect on fungal cell viability by measuring live cells at MIC measured after 3 hrs by Muse cell analyzer (reference value: 98.6 %); format: functional
Candida albicans [12] = test: Fungicidal activity against fluconazole-resistant Candida albicans assessed as growth inhibition by sub-culturing on Agar plate and incubated for 24 to 48 hrs; format: functional; how it was run: as §1
Candida albicans [13] = test: Induction of DNA damage in Candida albicans SC5314 assessed as increase in TUNEL positive nuclei at 0.125 ug/ml measured after 3 hrs by TUNEL based confocal microscopy relative to control; format: functional
How it was run: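 SC5314 cells treated with 0.125 μg/mL amphotericin B, then TUNEL-labelled with fluorescent dUTP and counterstained with Hoechst 33342. Confocal microscopy scored TUNEL-positive (green) nuclei relative to untreated cells.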

Row | SMILES | MIC (Candida albicans [1]) [µg/mL] | MFC (Candida albicans [2]) [µg/mL] | MIC (Candida albicans [3]) [µg/mL] | hemolysis at 3 h [4] [%] | Activity (Candida albicans [5]) | Activity (Candida albicans [6]) [%] | Activity (Candida albicans [7]) [%] | Activity (Candida albicans [8]) [%] | Activity (Candida albicans [9]) [%] | Activity (Candida albicans [10]) [%] | Activity (Candida albicans [11]) [%] | MFC (Candida albicans [12]) [µg/mL] | Activity (Candida albicans [13]) [%]
1 | O=C(Cn1nnc(/C=C/c2ccccc2)n1)N/N=C/c1ccccc1Cl | 125 (≈ 341 µM) | > 125 | 64 (≈ 174 µM) | – | – | – | – | – | – | – | – | – | –
2 | NNC(=O)Cn1nnc(/C=C/c2ccccc2)n1 | – | > 125 | > 125 | – | – | – | – | – | – | – | – | – | –
3 | O=C(Cn1nnc(/C=C/c2ccccc2)n1)N/N=C/c1ccccc1[N+](=O)[O-] | 0.5 (≈ 1.32 µM) | 4 (≈ 10.6 µM) | 0.5 (≈ 1.32 µM) | 10 to 40 | 25 - 55% | 48.3 | 36.34 | 59.6 | 13.37 | 1.98 | 40.4 | 4 (≈ 10.6 µM) | –
4 | COc1ccc(/C=N/NC(=O)Cn2nnc(/C=C/c3ccccc3)n2)cc1 | 8 (≈ 22.1 µM) | 8 (≈ 22.1 µM) | 8 (≈ 22.1 µM) | 10 to 40 | 25 - 55% | 60.9 | 23.6 | 47.7 | 13.9 | 1.78 | 52.3 | 16 (≈ 44.2 µM) | –
5 | O=C(Cn1nnc(/C=C/c2ccccc2)n1)N/N=C/c1ccc(Cl)cc1 | 64 (≈ 174 µM) | > 125 | 64 (≈ 174 µM) | – | – | – | – | – | – | – | – | – | –
6 | O/N=C/C=C/c1ccccc1 | – | > 125 | > 125 | – | – | – | – | – | – | – | – | – | –
7 | C[C@@H]1[C@H](O)[C@@H](C)/C=C/C=C/C=C/C=C/C=C/C=C/C=C/[C@H](O[C@@H]2O[C@H](C)[C@@H](O)[C@H](N)[C@@H]2O)C[C@@H]2O[C@](O)(C[C@@H](O)C[C@@H](O)[C@H](O)CC[C@@H](O)C[C@@H](O)CC(=O)O[C@H]1C)C[C@H](O)[C@H]2C(=O)O [AMPHOTERICIN B] | – | – | – | – | – | – | – | – | – | – | – | – | >90
8 | N#C/C=C/c1ccccc1 [CINNAMONITRILE] | > 125 | > 125 | > 125 | – | – | – | – | – | – | – | – | > 125 | –
9 | OC(Cn1cncn1)(Cn1cncn1)c1ccc(F)cc1F [FLUCONAZOLE] | 16 (≈ 52.2 µM) | – | 0.25 (≈ 0.816 µM) | – | – | – | – | – | – | – | – | – | –
